Where only a bound is given, the exact number is not on record here.

This assay deals with Prothrombin (Homo sapiens, UniProt P00734). Description: Inhibition of human alpha-thrombin assessed as spectrozyme TH hydrolysis after 10 mins by spectrophotometric analysis. Summed up: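 Human α-thrombin (~5 nM initial) preincubated 10 min with inhibitor (4 μg/ml to 5 mg/ml stocks) at 25 °C. Buffer: 20 mM Tris-HCl pH 7.4, 100 mM NaCl, 2.5 mM CaCl2, 0.1% PEG 8000. Fractional residual activity fitted to logistic equation (Hill slope fixed at 1) for IC50 and efficacy ΔY.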

`CCOC(=O)c1c(C)oc2cc(OC(=O)N3CCOCC3)c(OS(=O)(=O)O)cc12`: the half-inhibitory concentration (IC50) is over 2500 µM.

For orientation: IC50 means the point on the concentration scale where inhibition reaches its midpoint.

Source of the values: BindingDB's records for doi:10.1021/jm2005767 (Virginia Commonwealth University, 2011).
